Calls of active or inactive are those of the source. No cut-off for these calls is given here.
Experiments:
Glucagon receptor = Glucagon receptor (Homo sapiens, UniProt P47871); assay: Antagonist activity at glucagon receptor (unknown origin)
[1] = target: T1, Glucagon-like peptide 1 receptor (Homo sapiens, UniProt P43220); assay: Antagonist activity at human GLP-1R expressed in TREx293 cells co-expressing cAMP sensitive luciferase assessed as inhibition of exendin-4-induced cAMP accumulation after 90 mins by GloSensor cAMP assay relative to GLP-1; type: functional, cell-based
In short: (§1)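 TREx293 HEK cells expressing GLP-1R, GloSensor cAMP read-out. The minimum response is expressed as % of the GLP-1 response (GLP-1 min). n = 3, average ± SEM.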

Cytochrome P450 1A2 = target: T2, Cytochrome P450 1A2 (Homo sapiens, UniProt P05177); assay: Inhibition of CYP1A2 in human liver microsomes using phenacetin as substrate preincubated for 15 mins followed by NADPH addition measured after 8 mins by LC-MS/MS analysis; type: ADME
T2 sequence (P05177 whole entry): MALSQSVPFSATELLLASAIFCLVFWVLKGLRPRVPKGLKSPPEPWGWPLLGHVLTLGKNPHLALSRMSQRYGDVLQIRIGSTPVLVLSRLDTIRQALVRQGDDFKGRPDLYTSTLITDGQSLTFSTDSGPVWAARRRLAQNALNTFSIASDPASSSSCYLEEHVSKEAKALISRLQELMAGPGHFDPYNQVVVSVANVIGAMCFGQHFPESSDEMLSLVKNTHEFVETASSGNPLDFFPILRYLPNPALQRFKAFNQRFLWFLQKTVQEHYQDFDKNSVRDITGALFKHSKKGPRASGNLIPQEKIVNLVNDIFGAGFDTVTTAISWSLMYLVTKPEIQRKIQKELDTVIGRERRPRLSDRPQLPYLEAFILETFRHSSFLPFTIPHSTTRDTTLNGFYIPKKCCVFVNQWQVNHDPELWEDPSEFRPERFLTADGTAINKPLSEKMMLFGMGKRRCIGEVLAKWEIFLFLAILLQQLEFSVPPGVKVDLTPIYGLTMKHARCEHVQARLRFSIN

Rattus norvegicus [2] = assay: Decrease in blood insulin level in Sprague-Dawley rat at 10 mg/kg, po pretreated for 30 mins followed by glucose challenge measured up to 150 mins by oral glucose tolerance test; type: functional, organism-based
In short: (§2)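 OGTT in male Sprague-Dawley rats with surgically implanted carotid cannulae, randomized to compound (10 mg/kg po) or vehicle. Dosing is 30 min before a 2 g/kg glucose gavage at time 0. Carotid blood is sampled at intervals for whole blood glucose and insulin.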

[3] = target: T1, Glucagon-like peptide 1 receptor; assay: Antagonist activity at human GLP-1R expressed in TREx293 cells co-expressing cAMP sensitive luciferase assessed as inhibition of exendin-4-induced cAMP accumulation after 90 mins by GloSensor cAMP assay; type: functional, cell-based
In short: (§3)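 GloSensor cAMP luminescence read-out in TREx293 HEK cells expressing GLP-1R. IC50 and pIC50 come from the concentration–response curves. n = 3, reported as average ± SEM.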

[4] = Ratio of drug level in Sprague-Dawley rat brain to plasma at 3 mg/kg via oral gavage after 1 hr by LC-MS/MS analysis; type: ADME, organism-based
In short: (§4)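 Rat distribution study: single 3 mg/kg oral dose. Plasma (ng/mL) and brain concentrations are measured at 1 h, and brain/plasma Kp is calculated from them.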

Rattus norvegicus [5] = assay: Increase in blood glucose level in Sprague-Dawley rat at 10 mg/kg, po pretreated for 30 mins followed by glucose challenge measured up to 150 mins by oral glucose tolerance test; type: functional, organism-based; in short: as §2
Cytochrome P450 3A4 = Cytochrome P450 3A4 (Homo sapiens, UniProt P08684); assay: Inhibition of CYP3A4 in human liver microsomes using midazolam as substrate preincubated for 15 mins followed by NADPH addition measured after 8 mins by LC-MS/MS analysis; type: ADME
[6] = Plasma clearance in Sprague-Dawley rat at 1 mg/kg, iv or 3 mg/kg via oral gavage by LC-MS/MS analysis; type: ADME, organism-based
In short: (§5)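 Rat PK study with dosing at 1 mg/kg iv and 3 mg/kg po. The study reports plasma clearance (mL min⁻¹ kg⁻¹), t1/2 (min), Vss (L/kg) and oral bioavailability F (%).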

Cytochrome P450 2C9 = Cytochrome P450 2C9 (Homo sapiens, UniProt P11712); assay: Inhibition of CYP2C9 in human liver microsomes using diclofenac as substrate preincubated for 15 mins followed by NADPH addition measured after 8 mins by LC-MS/MS analysis; type: ADME
[7] = Drug uptake in Sprague-Dawley rat brain at 3 mg/kg via oral gavage after 1 hr by LC-MS/MS analysis; type: ADME, organism-based; details: read-out: Drug uptake; in short: as §4
[8] = Drug uptake in Sprague-Dawley rat plasma at 3 mg/kg via oral gavage after 1 hr by LC-MS/MS analysis; type: ADME, organism-based; in short: as §4
[9] = target: T1, Glucagon-like peptide 1 receptor; assay: Antagonist activity at human GLP-1R expressed in TREx293 cells co-expressing cAMP sensitive luciferase assessed as inhibition of GLP1 (7 to 36 residues) amide-induced cAMP accumulation after 90 mins by GloSensor cAMP assay; type: functional, cell-based; in short: as §3
[10] = Fraction unbound in human plasma at 5 uM after 4 hrs by LC-MS/MS based equilibrium dialysis method; type: ADME, cell-free
[11] = target: T1, Glucagon-like peptide 1 receptor; assay: Non-competitive antagonism/negative allosteric modulation of human GLP-1R expressed in TREx293 cells co-expressing cAMP sensitive luciferase assessed as inhibition of fixed concentration of GLP1 (7 to 36 residues) amide-induced cAMP accumulation by measuring decrease in GLP-1 maximum response at 0.3 to 10 uM after 90 mins by GloSensor cAMP assay; type: functional, cell-based
In short: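 A full GLP-1 (7−36) amide concentration–response curve is run in GLP-1R TREx293 HEK cells with GloSensor cAMP detection. It is repeated in the presence of increasing fixed concentrations of antagonist, and the decrease in the GLP-1 maximal response is followed. n = 3.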

[12] = Half life in Sprague-Dawley rat at 1 mg/kg, iv or 3 mg/kg via oral gavage by LC-MS/MS analysis; type: ADME, organism-based; details: in vivo; in short: as §5
Cytochrome P450 2D6 = Cytochrome P450 2D6 (Homo sapiens, UniProt P10635); assay: Inhibition of CYP2D6 in human liver microsomes using dextromethorphan as substrate preincubated for 15 mins followed by NADPH addition measured after 8 mins by LC-MS/MS analysis; type: ADME
[13] = target: T1, Glucagon-like peptide 1 receptor; assay: Antagonist activity at human GLP-1R expressed in TREx293 cells co-expressing cAMP sensitive luciferase assessed as inhibition of GLP1 (7 to 36 residues) amide-induced cAMP accumulation after 90 mins by GloSensor cAMP assay relative to GLP-1; type: functional, cell-based; in short: as §1
[14] = target: T3, Glucagon-like peptide 1 receptor (Mus musculus) (UniProt O35659); assay: Antagonist activity at GLP-1R in C57BL/6J mouse primary islets assessed as inhibition of exendin-4-induced increase in glucose-stimulated insulin secretion at 1 uM after 60 mins by radio-immunoassay
T3 sequence (whole entry): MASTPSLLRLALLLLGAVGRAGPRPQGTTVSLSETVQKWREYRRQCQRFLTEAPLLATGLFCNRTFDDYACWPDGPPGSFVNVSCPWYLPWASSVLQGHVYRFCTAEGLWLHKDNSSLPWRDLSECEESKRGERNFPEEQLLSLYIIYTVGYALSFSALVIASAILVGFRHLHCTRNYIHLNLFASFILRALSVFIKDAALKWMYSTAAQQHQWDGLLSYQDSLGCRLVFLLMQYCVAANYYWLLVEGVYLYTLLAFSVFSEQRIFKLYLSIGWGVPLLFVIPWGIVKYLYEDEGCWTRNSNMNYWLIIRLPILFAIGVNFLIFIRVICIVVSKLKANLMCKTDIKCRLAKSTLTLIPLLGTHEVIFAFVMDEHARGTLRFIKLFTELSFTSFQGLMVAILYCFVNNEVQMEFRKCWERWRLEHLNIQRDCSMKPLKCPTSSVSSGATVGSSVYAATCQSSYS

[15] = Volume of distribution at steady state in Sprague-Dawley rat at 1 mg/kg, iv or 3 mg/kg via oral gavage by LC-MS/MS analysis; type: ADME, organism-based; details: in vivo, read-out: Vdss; in short: as §5
[16] = Fraction unbound in rat plasma at 5 uM after 4 hrs by LC-MS/MS based equilibrium dialysis method; type: ADME, cell-free
[17] = Oral bioavailability in Sprague-Dawley rat at 3 mg/kg via gavage by LC-MS/MS analysis; type: ADME, organism-based; details: in vivo; in short: as §5
[18] = target: T1, Glucagon-like peptide 1 receptor; assay: Antagonist activity at GLP-1R (unknown origin)

Sequence of Cytochrome P450 2D6 (P10635 whole entry, the tested form may be a part): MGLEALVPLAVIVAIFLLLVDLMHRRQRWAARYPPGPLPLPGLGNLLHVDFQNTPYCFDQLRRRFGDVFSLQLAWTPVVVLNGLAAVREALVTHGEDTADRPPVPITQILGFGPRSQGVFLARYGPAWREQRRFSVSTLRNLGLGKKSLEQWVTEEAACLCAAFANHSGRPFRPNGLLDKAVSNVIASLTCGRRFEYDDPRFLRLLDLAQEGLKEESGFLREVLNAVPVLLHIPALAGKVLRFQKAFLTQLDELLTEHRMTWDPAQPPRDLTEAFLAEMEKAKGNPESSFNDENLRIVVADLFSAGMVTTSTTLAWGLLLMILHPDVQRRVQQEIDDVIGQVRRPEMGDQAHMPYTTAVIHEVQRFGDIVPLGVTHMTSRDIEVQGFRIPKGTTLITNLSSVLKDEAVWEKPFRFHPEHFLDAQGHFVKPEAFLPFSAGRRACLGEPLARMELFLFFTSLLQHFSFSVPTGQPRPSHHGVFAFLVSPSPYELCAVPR
Sequence of Cytochrome P450 2C9 (P11712 whole entry): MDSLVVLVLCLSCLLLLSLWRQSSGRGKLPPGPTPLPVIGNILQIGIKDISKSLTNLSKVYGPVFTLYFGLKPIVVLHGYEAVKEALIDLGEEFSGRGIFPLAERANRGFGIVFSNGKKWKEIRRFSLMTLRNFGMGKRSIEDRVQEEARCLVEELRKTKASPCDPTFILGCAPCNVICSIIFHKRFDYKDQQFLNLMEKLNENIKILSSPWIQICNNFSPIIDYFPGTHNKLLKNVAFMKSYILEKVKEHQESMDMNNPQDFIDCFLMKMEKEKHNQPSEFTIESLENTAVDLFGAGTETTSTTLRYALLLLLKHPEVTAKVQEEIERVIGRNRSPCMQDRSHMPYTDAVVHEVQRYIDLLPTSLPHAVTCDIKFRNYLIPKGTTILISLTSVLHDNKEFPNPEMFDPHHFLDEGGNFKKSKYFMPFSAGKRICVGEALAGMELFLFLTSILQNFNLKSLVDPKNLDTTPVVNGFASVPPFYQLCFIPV
T1 sequence (P43220 whole entry): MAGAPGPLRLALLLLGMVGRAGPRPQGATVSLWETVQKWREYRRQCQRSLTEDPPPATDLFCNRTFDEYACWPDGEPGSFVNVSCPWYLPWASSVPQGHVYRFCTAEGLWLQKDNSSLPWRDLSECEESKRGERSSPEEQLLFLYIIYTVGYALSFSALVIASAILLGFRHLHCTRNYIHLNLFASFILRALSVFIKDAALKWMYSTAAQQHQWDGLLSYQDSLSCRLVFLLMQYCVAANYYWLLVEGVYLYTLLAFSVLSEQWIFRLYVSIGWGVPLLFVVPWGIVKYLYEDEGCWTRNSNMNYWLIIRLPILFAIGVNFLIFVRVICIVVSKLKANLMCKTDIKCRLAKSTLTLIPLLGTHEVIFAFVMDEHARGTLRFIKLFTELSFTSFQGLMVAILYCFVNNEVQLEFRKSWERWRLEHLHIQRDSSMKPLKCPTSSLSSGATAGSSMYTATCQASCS
Sequence of Glucagon receptor (P47871 whole entry): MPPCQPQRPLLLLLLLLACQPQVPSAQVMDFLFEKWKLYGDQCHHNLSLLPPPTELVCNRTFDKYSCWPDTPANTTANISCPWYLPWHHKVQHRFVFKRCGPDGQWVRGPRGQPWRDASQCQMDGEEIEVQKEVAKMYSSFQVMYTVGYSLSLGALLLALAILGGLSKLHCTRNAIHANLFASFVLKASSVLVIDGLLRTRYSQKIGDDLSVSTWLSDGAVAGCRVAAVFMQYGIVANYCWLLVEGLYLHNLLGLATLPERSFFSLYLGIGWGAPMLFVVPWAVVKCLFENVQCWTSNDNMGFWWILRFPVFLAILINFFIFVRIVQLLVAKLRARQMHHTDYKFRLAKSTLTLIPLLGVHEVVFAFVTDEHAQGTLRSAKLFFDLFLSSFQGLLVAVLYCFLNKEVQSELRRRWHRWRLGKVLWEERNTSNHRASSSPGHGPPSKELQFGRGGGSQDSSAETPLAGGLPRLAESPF
Sequence of Cytochrome P450 3A4 (P08684 whole entry): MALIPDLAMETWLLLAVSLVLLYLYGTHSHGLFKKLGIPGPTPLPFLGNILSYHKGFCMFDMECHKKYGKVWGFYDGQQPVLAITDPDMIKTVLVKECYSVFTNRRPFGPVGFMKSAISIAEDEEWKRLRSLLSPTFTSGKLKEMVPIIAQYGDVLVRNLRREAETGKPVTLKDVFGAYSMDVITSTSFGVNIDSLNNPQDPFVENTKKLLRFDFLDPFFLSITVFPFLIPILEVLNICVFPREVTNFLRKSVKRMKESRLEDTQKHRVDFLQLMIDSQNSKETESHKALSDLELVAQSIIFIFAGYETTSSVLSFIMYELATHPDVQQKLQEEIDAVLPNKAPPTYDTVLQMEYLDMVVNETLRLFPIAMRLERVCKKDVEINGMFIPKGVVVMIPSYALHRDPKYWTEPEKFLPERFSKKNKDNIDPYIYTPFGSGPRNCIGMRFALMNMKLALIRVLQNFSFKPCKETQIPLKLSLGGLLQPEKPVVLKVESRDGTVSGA

IC50 (Glucagon receptor) [µM] | Emin [1] [%] | IC50 (Cytochrome P450 1A2) [µM] | IC50 [3] [µM] | Kp at 1 h [4] | IC50 (Cytochrome P450 3A4) [µM] | clearance [6] [mL/min/kg] | IC50 (Cytochrome P450 2C9) [µM] | concentration at 1 h [7] [ng/g] | concentration at 1 h [8] [ng/mL] | IC50 [9] [µM] | fraction unbound at 4 h, 5 µM [10] | inhibition [11] | half-life [12] [h] | IC50 (Cytochrome P450 2D6) [µM] | Emin [13] [%] | inhibition [14] | Vd [15] [L/kg] | fraction unbound at 4 h, 5 µM [16] | bioavailability [17] [%] | SMILES | also measured
> 30 | 19.7 | 4.01 | 0.69 | 1.45 | > 30 | 4.79 | 0.41 | 65.1 | 45 | 0.65 | 0.007 | Dose-dependent effect | 9.78 | > 30 | 20.9 | Active | 3.57 | 0.011 | 50 | Cn1c2c(c(=O)n(C)c1=O)C(C(F)(F)F)(C(F)(F)F)NC(c1ccc(Cl)cc1)=N2 | Activity (Rattus norvegicus [2]): Active; Activity (Rattus norvegicus [5]): Active
– | 26.4 | – | 7.2 | – | – | – | – | – | – | 7.2 | – | – | – | – | 22.7 | – | – | – | – | COc1cccc(C2=NC(C(F)(F)F)(C(F)(F)F)c3c(n(CC(C)C)c(=O)[nH]c3=O)N2)c1 | –
– | – | – | – | – | – | – | – | – | – | – | – | – | – | – | – | – | – | – | – | COc1ccc2c(c1)N(c1ccccc1F)C(=O)[C@@]2(CCC(=O)O)NC(=O)c1cc2ccccc2cn1 | IC50 [18]: 21 µM
– | 32 | – | 1.5 | – | – | – | – | – | – | 1.3 | – | – | – | – | 36.2 | – | – | – | – | O=c1[nH]c(=O)n(Cc2ccccc2)c2c1C(C(F)(F)F)(C(F)(F)F)N=C(c1cccs1)N2 | –
> 30 | 15.5 | 25 | 0.69 | 0.02 | > 30 | 3.64 | 0.47 | 2.4 | 76.7 | 0.61 | 0.005 | Dose-dependent effect | 0.7 | 21.2 | 16.4 | Active | 0.22 | 0.005 | – | Cn1c2c(c(=O)n(C)c1=O)C(C(F)(F)F)(C(F)(F)F)N=C(c1cccc([N+](=O)[O-])c1)N2 | –
> 30 | 23.9 | > 30 | 5.8 | 0.03 | 16.4 | 36.4 | 3.78 | 37.1 | 1140 | 5.9 | 0.003 | – | 2.42 | 8.13 | 16.8 | – | 0.69 | 0.002 | 100 | COc1cccc(C2=NC(C(F)(F)F)(C(F)(F)F)c3c(n(-c4ccc(Cl)cc4)c(=O)[nH]c3=O)N2)c1 | –
